The source of these data is ChEMBL document CHEMBL4765301, “Discovery of novel TNNI3K inhibitor suppresses pyroptosis and apoptosis in murine myocardial infarction injury” (Eur J Med Chem, 2020).

The source made the active and inactive calls. No cut-off for these calls is given here.

Test [1] has as its target Receptor tyrosine-protein kinase erbB-2 (Homo sapiens) (UniProt P04626). Nature of the test: Inhibition of recombinant human HER2 (676 to end residues) assessed as residual activity at 1 uM using poly(Glu, Tyr) 4:1 as substrate incubated for 40 mins by [gamma-33P]-ATP scintillation counting based radiometry assay relative to control.
Test [2] addresses Mitogen-activated protein kinase 1 and 3 (ERK2 and ERK1) (Rattus norvegicus) (UniProt P63086+P21708). Nature of the test: Inhibition of ERK1/2 phosphorylation in rat H9c2 cells at 0.5 to 1 uM by Western blot analysis. In kind it is cell-based. The conditions noted are these: dose 0.5-1 µM. The procedure, abridged: (§1)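 H9c2 cells under OGD were treated with saline or 0.5 or 1.0 µM inhibitor. Cells were trypsinised, washed in cold PBS, lysed in RIPA with sonication and centrifuged 30 min. Total protein was quantified and separated by SDS-PAGE, then transferred to PVDF. Blots were probed with primary and secondary antibodies and detected by ECL.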

Test [3] concerns the target T1, Serine/threonine-protein kinase TNNI3K (Homo sapiens, UniProt Q59H18).
T1 sequence (Q59H18 whole entry): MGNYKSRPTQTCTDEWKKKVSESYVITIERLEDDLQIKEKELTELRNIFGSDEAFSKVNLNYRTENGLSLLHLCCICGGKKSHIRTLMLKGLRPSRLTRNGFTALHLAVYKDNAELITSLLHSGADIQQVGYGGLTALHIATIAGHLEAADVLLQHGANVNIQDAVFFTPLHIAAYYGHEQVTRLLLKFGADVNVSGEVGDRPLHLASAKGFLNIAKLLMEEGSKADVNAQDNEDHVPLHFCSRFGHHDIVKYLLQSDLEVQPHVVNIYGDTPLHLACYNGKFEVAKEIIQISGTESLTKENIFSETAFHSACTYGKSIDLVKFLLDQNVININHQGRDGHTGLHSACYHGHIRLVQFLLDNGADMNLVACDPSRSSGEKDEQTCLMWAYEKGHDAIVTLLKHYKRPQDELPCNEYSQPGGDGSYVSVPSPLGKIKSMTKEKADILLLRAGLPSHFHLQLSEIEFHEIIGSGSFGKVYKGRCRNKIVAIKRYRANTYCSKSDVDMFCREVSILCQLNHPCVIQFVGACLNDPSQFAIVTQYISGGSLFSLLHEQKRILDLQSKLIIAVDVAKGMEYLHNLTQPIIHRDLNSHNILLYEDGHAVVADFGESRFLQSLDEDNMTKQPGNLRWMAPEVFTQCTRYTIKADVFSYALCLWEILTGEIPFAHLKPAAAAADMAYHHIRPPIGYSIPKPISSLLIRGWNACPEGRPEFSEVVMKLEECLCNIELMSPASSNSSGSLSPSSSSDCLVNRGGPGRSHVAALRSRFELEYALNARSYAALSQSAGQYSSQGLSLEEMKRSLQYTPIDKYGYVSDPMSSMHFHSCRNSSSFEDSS
Nature of the test: Inhibition of TNNI3K (unknown origin) using biotinylated CTnI as substrate by HTRF analysis. In a few lines:
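TNNI3K was assayed by HTRF using a GST-tagged TNNI3K kinase domain and a biotinylated cardiac troponin I substrate peptide, followed by the two HTRF detection reagents. Compounds were screened at 1.0 µM, then IC50s were determined.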

Test [4] relates to H9c2. Nature of the test: Inhibition of OGD-induced apoptosis in rat H9c2 cells assessed as reduction in ASC level at 0.5 to 1 uM by Western blot analysis. In kind it is functional, cell-based. The conditions noted are these: dose 0.5-1 µM. The procedure, abridged:
as §1

In test [5] the test system is H9c2. Nature of the test: Cytoprotective activity against OGD-induced cell death in rat H9c2 cells assessed as cell viability at 1 uM incubated for 24 hrs by MTT assay (reference value: 42.08 to 49.11 %). The note with it: read-out: Activity. Format: functional.
In test [6] the test system is H9c2. Nature of the test: Inhibition of OGD-induced apoptosis in rat H9c2 cells assessed as reduction in proIL-1beta level at 0.5 to 1 uM by Western blot analysis. In kind it is functional, cell-based. The note with it: dose 0.5-1 µM. The procedure, abridged: as §1
The test system of test [7] is Mus musculus. Put plainly: In vivo inhibition of TNNI3K in C57BL/6 mouse at 25 mg/kg, ip administered for 28 days and measured on day 28 by immunohistochemical staining based fluorescence microscopy. The conditions noted are these: time 28.0 day. In kind it is functional, organism-based. The procedure, abridged: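 Male C57BL/6 mice (5-6 weeks) with LAD-ligation MI; sham, saline or 25 mg/kg ip every two days, n=4, 28 days. Heart sections given EDTA (pH 8.0) or citrate (pH 6.0) microwave antigen retrieval, then primary antibody 30-40 min at 37°C. Detection by HRP polymer secondary with DAB (IHC) or fluorescent secondary (IF). Positive cells were quantified.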

The subject of test [8] is H9c2. Put plainly: Inhibition of OGD-induced apoptosis in rat H9c2 cells assessed as reduction in NLRP3 level at 0.5 to 1 uM by immunofluorescence staining based fluorescence microscopy. Format: functional, cell-based. The note with it: dose 0.5-1 µM. The procedure, abridged:
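In OGD-exposed H9c2 cells treated with 0.5 or 1.0 µM inhibitor, intracellular distribution and co-localisation of caspase-1 and NLRP3 were assessed by immunofluorescence microscopy.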

Test [9] relates to Mus musculus. Put plainly: Cardioprotective activity in C57BL/6 mouse model of myocardial infarction assessed as reduction in ventricular dilatation at 25 mg/kg, ip administered for 28 days and measured on day 28 by H and E staining based fluorescence microscopy. In kind it is functional, organism-based. The conditions noted are these: time 28.0 day. The procedure, abridged:
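MI made in male C57BL/6 mice (5-6 weeks) by permanent LAD ligation under ip ketamine (100mg/kg)/xylazine (10mg/kg), ventilated. Groups: sham, saline (NS), inhibitor 25 mg/kg ip every two days, n=4. Hearts examined after 28 days; TTC, Masson's trichrome and H&E staining of sections for infarct, collagen/scar, LV inflammatory cells and dilatation.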

The subject of test [10] is H9c2. Nature of the test: Inhibition of OGD-induced apoptosis in rat H9c2 cells assessed as reduction in IL-1beta level at 0.5 to 1 uM by Western blot analysis. The note with it: dose 0.5-1 µM. Format: functional, cell-based. The procedure, abridged: as §1
Test [11] relates to H9c2. Nature of the test: Inhibition of OGD-induced apoptosis in rat H9c2 cells assessed as late apoptotic cells at 0.5 uM incubated for 24 hrs by annexinV-FITC and PI staining based flow cytometry analysis (reference value: 9 %). In kind it is functional.
Test [12] relates to H9c2. Nature of the test: Inhibition of OGD-induced apoptosis in rat H9c2 cells assessed as viable cells at 1 uM incubated for 24 hrs by annexinV-FITC and PI staining based flow cytometry analysis (reference value: 85 %). In kind it is functional.
Test [13] deals with Mus musculus. Nature of the test: Cardioprotective activity in C57BL/6 mouse model of myocardial infarction assessed as reduction in collagen deposition at 25 mg/kg, ip administered for 28 days and measured on day 28 by […] staining based fluorescence microscopy. Format: functional, organism-based. The conditions noted are these: time 28.0 day. In a few lines:
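Male C57BL/6 mice (5-6 weeks); MI by permanent LAD ligation under ip ketamine (100mg/kg)/xylazine (10mg/kg) with ventilation; sham group operated without LAD occlusion. Post-MI mice randomised to sham, normal saline or inhibitor groups (n=4); 25 mg/kg given ip every two days. Hearts assessed after 28 days: TTC staining (infarct yellow-white, viable red), Masson's trichrome (blue collagen) and H&E.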

The test system of test [14] is H9c2. Put plainly: Inhibition of OGD-induced apoptosis in rat H9c2 cells assessed as reduction in caspase1 level at 0.5 to 1 uM by Western blot analysis. In kind it is functional, cell-based. The note with it: dose 0.5-1 µM. The procedure, abridged: as §1
The test system of test [15] is H9c2. Nature of the test: Inhibition of OGD-induced apoptosis in rat H9c2 cells assessed as late apoptotic cells at 1 uM incubated for 24 hrs by annexinV-FITC and PI staining based flow cytometry analysis (reference value: 9 %). In kind it is functional.
The test system of test [16] is H9c2. Put plainly: Inhibition of OGD-induced apoptosis in rat H9c2 cells assessed as necrotic cells at 1 uM incubated for 24 hrs by annexinV-FITC and PI staining based flow cytometry analysis (reference value: 2.45 %). In kind it is functional.

Receptor tyrosine-protein kinase erbB-2 (Homo sapiens), sequence (P04626 whole entry): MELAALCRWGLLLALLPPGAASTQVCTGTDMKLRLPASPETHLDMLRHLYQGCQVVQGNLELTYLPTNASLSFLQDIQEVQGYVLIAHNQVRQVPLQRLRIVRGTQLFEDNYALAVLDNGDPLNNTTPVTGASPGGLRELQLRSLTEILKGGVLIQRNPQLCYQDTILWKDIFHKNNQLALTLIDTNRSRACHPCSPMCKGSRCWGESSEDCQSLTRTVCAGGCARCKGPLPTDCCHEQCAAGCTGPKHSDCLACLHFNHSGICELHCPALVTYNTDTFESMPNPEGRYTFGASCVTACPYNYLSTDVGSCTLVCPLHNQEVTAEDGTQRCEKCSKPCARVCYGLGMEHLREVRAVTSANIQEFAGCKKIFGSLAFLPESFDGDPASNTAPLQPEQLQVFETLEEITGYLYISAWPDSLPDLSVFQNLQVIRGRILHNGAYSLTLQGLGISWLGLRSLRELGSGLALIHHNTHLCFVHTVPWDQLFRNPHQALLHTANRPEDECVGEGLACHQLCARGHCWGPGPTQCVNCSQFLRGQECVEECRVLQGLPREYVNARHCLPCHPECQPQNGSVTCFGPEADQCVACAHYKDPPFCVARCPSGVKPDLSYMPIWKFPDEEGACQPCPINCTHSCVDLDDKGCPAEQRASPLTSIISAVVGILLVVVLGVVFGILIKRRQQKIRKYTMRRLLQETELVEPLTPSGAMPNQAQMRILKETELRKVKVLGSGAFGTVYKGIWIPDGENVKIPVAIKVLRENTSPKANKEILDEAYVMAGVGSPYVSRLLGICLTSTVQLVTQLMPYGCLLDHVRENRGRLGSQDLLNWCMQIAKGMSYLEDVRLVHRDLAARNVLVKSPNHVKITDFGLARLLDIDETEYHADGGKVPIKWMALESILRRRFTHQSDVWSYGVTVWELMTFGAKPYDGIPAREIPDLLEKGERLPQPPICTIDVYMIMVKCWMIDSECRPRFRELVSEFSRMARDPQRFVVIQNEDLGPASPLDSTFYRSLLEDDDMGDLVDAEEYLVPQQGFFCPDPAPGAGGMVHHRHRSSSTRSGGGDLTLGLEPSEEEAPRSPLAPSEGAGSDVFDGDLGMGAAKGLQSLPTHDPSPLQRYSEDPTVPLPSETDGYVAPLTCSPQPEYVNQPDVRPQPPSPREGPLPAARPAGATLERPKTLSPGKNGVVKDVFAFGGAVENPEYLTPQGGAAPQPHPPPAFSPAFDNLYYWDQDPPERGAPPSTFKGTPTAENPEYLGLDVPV
Mitogen-activated protein kinase 1 and 3 (ERK2 and ERK1) (Rattus norvegicus), sequence (P21708 whole entry, looked up): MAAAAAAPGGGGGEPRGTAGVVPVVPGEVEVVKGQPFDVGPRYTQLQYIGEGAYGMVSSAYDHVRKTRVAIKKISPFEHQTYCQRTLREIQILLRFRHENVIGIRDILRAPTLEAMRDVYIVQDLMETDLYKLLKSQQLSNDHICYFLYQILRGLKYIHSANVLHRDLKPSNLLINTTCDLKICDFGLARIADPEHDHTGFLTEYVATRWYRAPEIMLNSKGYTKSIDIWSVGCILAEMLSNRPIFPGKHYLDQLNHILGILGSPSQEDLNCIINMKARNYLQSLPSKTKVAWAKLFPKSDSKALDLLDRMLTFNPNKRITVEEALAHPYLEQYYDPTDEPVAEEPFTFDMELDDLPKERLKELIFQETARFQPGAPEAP
Mitogen-activated protein kinase 1 and 3 (ERK2 and ERK1) (Rattus norvegicus), sequence (P63086 whole entry, looked up): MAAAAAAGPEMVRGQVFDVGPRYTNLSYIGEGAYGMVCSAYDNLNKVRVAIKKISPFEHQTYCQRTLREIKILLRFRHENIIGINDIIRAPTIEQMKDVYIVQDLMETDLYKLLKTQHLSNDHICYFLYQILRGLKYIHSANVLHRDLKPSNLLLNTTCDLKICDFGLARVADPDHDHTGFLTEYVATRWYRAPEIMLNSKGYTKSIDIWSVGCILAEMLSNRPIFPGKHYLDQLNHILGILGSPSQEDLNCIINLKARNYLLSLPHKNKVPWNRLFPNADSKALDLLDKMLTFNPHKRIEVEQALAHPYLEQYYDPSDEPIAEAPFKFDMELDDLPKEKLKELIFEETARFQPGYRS

With `CN(C)CCCN1CCc2c(sc3ncnc(Nc4ccc(N(C)C)c(NC(=O)c5ccco5)c4)c23)C1`, the Activity in test [1] came to 96%. Besides, the inhibition result (in test [2]; in the test with H9c2 [6]; in the test on H9c2 [14]) was “inactive” throughout. The compound also registered an IC50 in [3] of 240 nM. Further, the inhibition entry in the test with H9c2 [4], in the test on Mus musculus [7], with H9c2 [8] and in the test with H9c2 [10] was “Active” in each case. For the same compound, in the test with H9c2 [5], the viability at 1 µM was 73.8%. Also, the outcome in the test on Mus musculus [9] and in the test on Mus musculus [13] was Active. In the test with H9c2 [11], the inhibition at 0.5 µM is 7.15%. Besides, the inhibition at 1 µM came to 90.7% in the test on H9c2 [12], 5.02% with H9c2 [15] and 1.07% with H9c2 [16].
